Twelve compounds from ChEMBL document CHEMBL1142971, “NO-donor COX-2 inhibitors. New nitrooxy-substituted 1,5-diarylimidazoles endowed with COX-2 inhibitory and vasodilator properties” (J Med Chem, 2007) can be followed below.

pEC50, pIC50: −log10 of the molar value.

Series [1] deals with Prostaglandin G/H synthase 1 (Homo sapiens, UniProt P23219). As to the kind of experiment: Inhibition of COX1 in human whole blood assessed as TxB2 production after 1 hr. Type of series: tissue-based.
Series [2] addresses T1, Prostaglandin G/H synthase 2 (Homo sapiens, UniProt P35354).
T1 sequence (P35354 whole entry): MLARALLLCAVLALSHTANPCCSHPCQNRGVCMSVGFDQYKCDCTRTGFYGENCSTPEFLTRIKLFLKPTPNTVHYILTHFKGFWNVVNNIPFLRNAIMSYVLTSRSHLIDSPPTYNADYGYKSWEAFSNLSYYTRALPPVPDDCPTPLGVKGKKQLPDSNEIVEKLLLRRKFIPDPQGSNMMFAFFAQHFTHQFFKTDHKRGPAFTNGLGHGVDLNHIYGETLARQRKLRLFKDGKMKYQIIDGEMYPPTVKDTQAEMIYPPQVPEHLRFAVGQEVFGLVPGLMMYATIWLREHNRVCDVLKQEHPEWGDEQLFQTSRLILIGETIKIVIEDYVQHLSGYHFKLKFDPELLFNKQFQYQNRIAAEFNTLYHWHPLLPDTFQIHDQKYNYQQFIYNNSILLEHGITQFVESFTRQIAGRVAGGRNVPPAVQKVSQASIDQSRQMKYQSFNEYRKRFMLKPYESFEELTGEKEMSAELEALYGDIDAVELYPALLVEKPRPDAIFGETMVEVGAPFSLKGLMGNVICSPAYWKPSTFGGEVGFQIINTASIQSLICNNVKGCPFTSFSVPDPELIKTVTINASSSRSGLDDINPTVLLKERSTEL

For series [3], the species on record is Rattus norvegicus. The series can be described thus: Vasodilation of phenylephrine-induced contraction in Wistar rat aorta in the presence of ODQ. Type of series: functional. A digest of the protocol: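 Rat aortic strips (male Wistar, 180-200 g) were equilibrated 120 min. 1 μM ODQ (sGC inhibitor) was added to the bath 5 min before contraction with 1 μM L-phenylephrine. At plateau, cumulative vasodilator concentrations were added. Isometric relaxation was recorded and given as EC50 ± SE (μM).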

Series [4] in a line: Stability in human whole blood at 100 uM after 24 hrs. The class given is ADME, tissue-based. The following applies: read-out: Stability. In outline: (§1)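 Compound incubated at 37 ± 0.5 °C in human serum or human whole blood. Aliquots taken at set times were diluted 1:2 with acetonitrile containing 0.1% TFA to deproteinize, then sonicated, vortexed, centrifuged 15 min at 2150 × g and filtered.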

Series [5] can be described thus: Stability in human serum at 100 uM after 24 hrs. Type of series: ADME, cell-free. The following applies: read-out: Stability. In outline: as §1
Series [6] is filed under the species Rattus norvegicus. As to the kind of experiment: Vasodilation of phenylephrine-induced contraction in Wistar rat aorta. The class given is functional. A digest of the protocol: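 Thoracic aortic strips from male Wistar rats (180-200 g) were equilibrated 120 min and precontracted with 1 μM L-phenylephrine. At plateau, cumulative concentrations of vasodilator were added, with DMSO as vehicle. Relaxation was recorded isometrically and reported as EC50 ± SE (μM).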

The species entered for series [7] is Rattus norvegicus. As to the kind of experiment: Vasodilation of phenylephrine-induced contraction in Wistar rat aorta in the presence of HbO2. The class given is functional.

Sequence of Prostaglandin G/H synthase 1 (P23219 whole entry): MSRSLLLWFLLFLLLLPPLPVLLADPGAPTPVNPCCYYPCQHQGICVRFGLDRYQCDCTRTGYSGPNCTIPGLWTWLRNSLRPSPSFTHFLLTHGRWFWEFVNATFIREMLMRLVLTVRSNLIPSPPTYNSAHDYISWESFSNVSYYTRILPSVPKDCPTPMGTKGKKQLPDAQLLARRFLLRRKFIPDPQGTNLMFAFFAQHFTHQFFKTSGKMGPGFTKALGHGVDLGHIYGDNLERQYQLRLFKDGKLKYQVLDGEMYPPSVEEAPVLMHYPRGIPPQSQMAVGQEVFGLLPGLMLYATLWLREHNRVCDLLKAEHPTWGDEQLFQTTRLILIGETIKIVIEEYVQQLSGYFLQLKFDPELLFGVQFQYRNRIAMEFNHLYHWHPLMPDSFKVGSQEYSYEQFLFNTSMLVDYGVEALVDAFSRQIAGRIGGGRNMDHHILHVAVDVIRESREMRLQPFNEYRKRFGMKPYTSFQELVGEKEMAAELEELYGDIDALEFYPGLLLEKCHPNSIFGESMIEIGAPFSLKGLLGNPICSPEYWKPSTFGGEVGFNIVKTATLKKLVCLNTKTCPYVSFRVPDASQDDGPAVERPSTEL

Take `COc1ccc(-c2c(Cl)ncn2-c2ccc(S(C)(=O)=O)cc2)cc1F`: the negative logarithm of the IC50 (pIC50) in series [1] is 5.24; in series [2] it was 7.05. Moreover, the pEC50 in series [3] is 4.62.

Take `CS(=O)(=O)c1ccc(-n2cnc(Cl)c2-c2ccc(OCCCO)c(F)c2)cc1`: the pIC50 in series [1] and in series [2] was below 4.00 each time.

As for `CS(=O)(=O)c1ccc(-n2cnc(Cl)c2-c2ccc(OCCO)c(F)c2)cc1`, the pIC50 in series [1] was below 4.00; in series [2], 4.25.

Take `NS(=O)(=O)c1ccc(-n2cnc(Cl)c2-c2ccc(OCCO)c(F)c2)cc1`: the negative-log IC50 (pIC50) in series [1] was below 4.00; in series [2], 4.70.

Turning to `NS(=O)(=O)c1ccc(-n2cnc(Cl)c2-c2ccc(OCCO[N+](=O)[O-])c(F)c2)cc1`, the pIC50 in series [1] is below 4.00. Further, the remaining at 24 h, 100 µM was 58.8% in series [4] and above 98% in series [5]. In addition, the results for the pEC50 in series [6] and in series [3] were 7.29 and 4.92, respectively.

Consider `CS(=O)(=O)c1ccc(-n2cnc(Cl)c2-c2ccc(OCCO[N+](=O)[O-])c(F)c2)cc1`, for which the negative logarithm of the IC50 (pIC50) in series [1] was below 4.00. In addition, the remaining at 24 h, 100 µM in series [4] is 53.3%; in series [5], above 98%. In addition, the negative logarithm of the EC50 (pEC50) was 7.68 in series [6] and 5.19 in series [3].

`CS(=O)(=O)c1ccc(-n2cnc(Cl)c2-c2ccc(OCCCO[N+](=O)[O-])c(F)c2)cc1`: the pIC50 in series [1] is below 4.00; in series [2], 4.85. Besides, the remaining at 24 h, 100 µM in series [4] is 60.6%; in series [5] it was above 98%. Moreover, the values for the negative-log EC50 (pEC50) in series [6] and in series [3] were 7.11 and 5.20, respectively.

With `CS(=O)(=O)c1ccc(-n2cnc(Cl)c2-c2ccc(OCC(CO[N+](=O)[O-])O[N+](=O)[O-])c(F)c2)cc1` (centres undefined), the figures for the pIC50 in series [1] and in series [2] were below 4.00 and 4.12, respectively. For the same compound, the remaining at 24 h, 100 µM in series [4] was 43.6%; in series [5], above 97%. Further, the pEC50 was 7.21 in series [7] and below 4.00 in series [3].

As for `NS(=O)(=O)c1ccc(-n2cnc(Cl)c2-c2ccc(OCCCO[N+](=O)[O-])c(F)c2)cc1`, the results for the pIC50 in series [1] and in series [2] were below 4.00 and 4.80, respectively. The figures for the remaining at 24 h, 100 µM in series [4] and in series [5] were 64.1% and above 98%, respectively. Moreover, the pEC50 is 7.00 in series [6] and 4.74 in series [3].

Turning to `NS(=O)(=O)c1ccc(-n2cnc(Cl)c2-c2ccc(OCCCO)c(F)c2)cc1`, the pIC50 in series [1] and in series [2] was below 4.00 in each case.

Regarding `COc1ccc(-c2c(Cl)ncn2-c2ccc(S(N)(=O)=O)cc2)cc1F` [CIMICOXIB], the pIC50 in series [1] was 5.72. For the same compound, the pEC50 in series [3] was 4.60.

As for `O=[N+]([O-])O[C@H]1CO[C@H]2[C@@H]1OC[C@H]2O[N+](=O)[O-]` [ISOSORBIDE DINITRATE], the pEC50 in series [7] is 4.26; in series [6], 5.33; in series [3], below 4.00.
